# Assay results from different studies.
# Target: Serine/threonine-protein kinase PLK4 (PLK4, Homo sapiens, UniProt O00444)
# Sequence (O00444 1-970, as in one of the studies): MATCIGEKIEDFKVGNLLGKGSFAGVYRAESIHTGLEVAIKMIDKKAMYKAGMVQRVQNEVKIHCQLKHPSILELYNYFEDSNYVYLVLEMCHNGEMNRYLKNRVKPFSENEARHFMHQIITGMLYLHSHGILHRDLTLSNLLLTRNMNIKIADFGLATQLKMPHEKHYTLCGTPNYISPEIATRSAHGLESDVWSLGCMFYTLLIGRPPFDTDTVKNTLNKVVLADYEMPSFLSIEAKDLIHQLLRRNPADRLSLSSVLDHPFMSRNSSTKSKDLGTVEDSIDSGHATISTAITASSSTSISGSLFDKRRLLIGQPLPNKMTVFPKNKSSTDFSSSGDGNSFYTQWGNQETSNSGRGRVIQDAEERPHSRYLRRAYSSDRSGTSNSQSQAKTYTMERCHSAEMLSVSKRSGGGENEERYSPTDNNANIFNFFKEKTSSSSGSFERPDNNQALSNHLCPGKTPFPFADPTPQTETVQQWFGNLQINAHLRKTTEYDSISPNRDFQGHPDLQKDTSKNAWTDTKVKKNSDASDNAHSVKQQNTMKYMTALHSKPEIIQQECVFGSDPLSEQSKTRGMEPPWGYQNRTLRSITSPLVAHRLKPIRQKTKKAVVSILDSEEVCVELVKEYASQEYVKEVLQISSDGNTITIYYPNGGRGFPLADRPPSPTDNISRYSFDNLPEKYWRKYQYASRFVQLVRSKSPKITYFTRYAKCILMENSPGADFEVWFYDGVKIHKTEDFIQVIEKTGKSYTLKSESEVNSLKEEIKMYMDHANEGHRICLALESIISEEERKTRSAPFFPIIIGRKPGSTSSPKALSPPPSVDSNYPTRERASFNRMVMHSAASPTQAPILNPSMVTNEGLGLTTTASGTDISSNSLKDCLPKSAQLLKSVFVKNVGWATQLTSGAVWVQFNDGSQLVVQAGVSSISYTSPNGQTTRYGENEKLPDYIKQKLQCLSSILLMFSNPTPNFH
Compound,observed,method,concentration,remaining binding
N[C@H]1CCN(c2nccc(-c3cnn4ncccc34)n2)C1,binding,,1 µM,100%
FC(F)(F)Oc1cccc(-c2cnc3ccc(-c4ccncc4)nn23)c1,cell-free assay,competition with immobilised ligand,5 µM,91%
CNC(=O)c1ccc(Nc2ncc(C(F)(F)F)c(NCc3nccnc3N(C)S(C)(=O)=O)n2)cc1,cell-free assay,competition with immobilised ligand,0.1 µM,79%
CN(C)c1nccc(-c2cnc3ncccn23)n1,binding,,1 µM,68%
c1cncc(-c2cccc(Nc3nccc(NC4CCCCC4)n3)c2)c1,binding,competition with immobilised ligand,10 µM,34%
O=C(c1ccc(Nc2ncc(Cl)c(-c3cc4ccccc4s3)n2)cc1)N1CCC(N2CCCC2)CC1,binding,competition with immobilised ligand,1 µM,39%
C=CC(=O)N1CCC(C(=O)NCC(=O)N2CCN(c3nc(-c4cnc(N)nc4C(F)F)nc(N4CCOCC4)n3)CC2)CC1,binding,competition with immobilised ligand,1 µM,89%
CN(C)c1nccc(-c2cnn3ncccc23)n1,binding,,1 µM,96%
Cc1c[nH]c2nccc(Oc3c(F)cc(Nc4cc(Cl)nc(N)n4)cc3F)c12,cell-free assay,competition with immobilised ligand,0.1 µM,82%
COc1cnc(Nc2cccc(S(N)(=O)=O)c2)nc1N1CCN(c2ccccc2)C(=O)C1,binding,competition with immobilised ligand,1 µM,96%
O=C(N1CCS(=O)(=O)CC1)N1C[C@H](c2ccc(OC(F)(F)F)cc2)C[C@H](c2nc(C3CC3)no2)C1,cell-free assay,competition with immobilised ligand,1 µM,100%
O=C(c1ccc(Nc2nccc(-c3cc4ccccc4s3)n2)cc1)N1CCC(N2CCCC2)CC1,binding,competition with immobilised ligand,1 µM,56%
CCN1CCN(Cc2ccc(C(=O)Nc3ccc(C)c(Oc4ccc5c(c4)CC(=O)N5)c3)cc2C(F)(F)F)CC1,binding,competition with immobilised ligand,1 µM,100%
C[C@@H]1CN(c2ccc3ncc(-c4ccc5[nH]nc(C6CC6)c5c4)n3n2)C[C@H](C)O1,binding,competition with immobilised ligand,50 nM,88%
CN(C)c1ncc(F)c(-c2cnn3ncccc23)n1,binding,,1 µM,100%
COc1cnc(Nc2cccc(S(N)(=O)=O)c2)nc1N1CCN(c2ccccc2)CC1,binding,competition with immobilised ligand,1 µM,99%
CC(=O)c1c(NS(C)(=O)=O)c2cc(-c3ccc(Cl)cc3)c(-c3ccc(Cl)cc3Cl)nc2n(C)c1=O,cell-free assay,competition with immobilised ligand,1 µM,100%
O=C(Nc1c[nH]nc1C(=O)NC1CCNCC1)c1cc(F)cc(F)c1,binding,competition with immobilised ligand,1 µM,97%
C[C@H]1CCN(c2nccc(-c3cnn4ncccc34)n2)C1,binding,,1 µM,99%
CC(C)(C)c1ccc(-c2nc(CBr)nn2-c2cccc(O)c2)cc1,cell-free assay,competition with immobilised ligand,10 µM,88%
CCC(=O)N[C@H]1CC[C@@H](C(=O)N(C)c2ccc(-c3nc4ccccc4o3)cc2)C1,cell-free assay,competition with immobilised ligand,1 µM,78%
CN(c1nccc(-c2cnn3ncccc23)n1)C1CC1,binding,,1 µM,100%
CS(=O)(=O)N1CCCC(NC(=O)[C@H](CCC2CCCCC2)NC(=O)c2ccc(CNc3ncnc4c3nnn4-c3ccccc3)cc2)C1 (some centres unmarked),cell-free assay,competition with immobilised ligand,0.1 µM,82%
O=C(NCCCN1CCOCC1)c1ccc(Nc2nccc(-c3cc4ccccc4s3)n2)cc1,binding,competition with immobilised ligand,1 µM,58%
O=C1CCc2cc(Nc3cc(OC4CCOCC4)c([N+](=O)[O-])cc3Cl)ccc2N1,cell-free assay,competition with immobilised ligand,1 µM,86%
Cc1cnn2ncc(-c3ccnc(N(C)C)n3)c2c1,binding,,1 µM,74%
